Measurements from ChEMBL document CHEMBL3352121, “Modulation of Activity Profiles for Largazole-Based HDAC Inhibitors through Alteration of Prodrug Properties” (ACS Med Chem Lett, 2014).
The source made the active and inactive calls. No cut-off for these calls is given here.

Columns and labels:
Histone deacetylase 11 = molecular target: T1, Histone deacetylase 11 (Homo sapiens, UniProt Q96DB2); experiment: Inhibition of HDAC11 (unknown origin) incubated for 3 hrs in presence of BSA and in absence of DTT by fluorescence assay
T1 sequence (Q96DB2 whole entry): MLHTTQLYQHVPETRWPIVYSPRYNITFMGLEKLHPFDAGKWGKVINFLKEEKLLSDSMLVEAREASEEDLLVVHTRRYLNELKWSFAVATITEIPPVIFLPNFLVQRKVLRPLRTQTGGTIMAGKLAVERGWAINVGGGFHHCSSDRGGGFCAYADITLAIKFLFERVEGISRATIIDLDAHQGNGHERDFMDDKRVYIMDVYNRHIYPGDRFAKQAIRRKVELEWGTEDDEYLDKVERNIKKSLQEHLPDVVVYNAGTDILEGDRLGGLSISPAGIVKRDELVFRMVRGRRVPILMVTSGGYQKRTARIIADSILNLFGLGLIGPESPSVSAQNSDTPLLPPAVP

[1] = Drug level in human HCT116 cells protein lysate solution treated with 25 ug/mL compound 6 assessed as compound formation after 4 hrs by HPLC-MS method; type: ADME, cell-based; settings: hct-116, 4 h
Serum [2] = experiment: Drug metabolism in mouse serum treated with largazole assessed as compound formation after 0.25 to 1440 mins by HPLC-MS method; type: ADME, cell-free
[3] = Drug level in human HCT116 cells protein lysate solution treated with 25 ug/mL largazole assessed as compound formation after 30 mins by HPLC-MS method; type: ADME, cell-based; settings: hct-116, 0.5 h
[4] = Drug level in human HCT116 cells protein lysate solution treated with 25 ug/mL compound 4 assessed as compound formation after 1 hr by HPLC-MS method; type: ADME, cell-based; settings: hct-116, 1 h
[5] = Drug level in tumor of human HCT116 cells xenografted nu/nu mouse treated with 10 mg/kg, po largazole assessed as compound formation by HPLC-MS method; type: ADME, organism-based, Neoplasm, HCT-116; parameters: dose 10 mg/kg, route oral; settings: in vivo
Serum [6] = experiment: Drug metabolism in mouse serum assessed as largazole thiol formation after 0.25 to 1440 mins by HPLC-MS method; type: ADME, cell-free
HCT-116 [7] = experiment: In vivo inhibition of HDAC in tumor of human HCT116 cells xenografted nu/nu mouse assessed as increase in histone hyperacetylation at 10 mg/kg, ip after 24 hrs by immunoblotting method; type: functional, organism-based; parameters: dose 10 mg/kg
Summary of the method: (§1)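 Mice bearing HCT116 xenografts were dosed intraperitoneally at 10 or 50 mg/kg, or orally at 50 mg/kg. Tumors were excised at 4, 12 and 24 h. Histone hyperacetylation in the tumors was assessed by immunoblot, n = 2.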

[8] = Drug metabolism in tumor of human HCT116 cells xenografted nu/nu mouse assessed largazole thiol formation at 50 mg/kg, po by HPLC-MS method; settings: in vivo
[9] = molecular target: Histone deacetylase (Homo sapiens) (UniProt Q13547+O15379+Q9UBN7+Q92769+Q9UQL6+Q8WUI4+Q9BY41+Q96DB2+P56524+Q9UKV0+Q969S8); experiment: Inhibition of HDAC in human HCT116 cells assessed as increase in histone H3 (Lys9/14) hyperacetylation at 320 pM to 10 uM after 8 to 24 hrs by immunoblotting method; type: cell-based; settings: HCT-116
Summary of the method: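 HCT116 cells were treated across a dose range, then harvested at 8 and 24 h post-treatment. Cellular HDAC inhibition was read as histone H3 (Lys9/14) hyperacetylation by immunoblot.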

[10] = Drug metabolism in human HCT116 cells protein lysate solution assessed as largazole thiol formation at 25 ug/mL after 4 hrs by HPLC-MS method; type: ADME, cell-based; settings: hct-116, 4 h
HCT-116 [11] = experiment: In vivo inhibition of HDAC in tumor of human HCT116 cells xenografted nu/nu mouse assessed as increase in histone hyperacetylation at 50 mg/kg, ip after 24 hrs by immunoblotting method; type: functional, organism-based; parameters: dose 50 mg/kg; summary of the method: as §1
HCT-116 [12] = experiment: In vivo inhibition of HDAC in tumor of human HCT116 cells xenografted nu/nu mouse assessed as increase in histone hyperacetylation at 50 mg/kg, po after 4 to 12 hrs by immunoblotting method; type: functional, organism-based; parameters: dose 50 mg/kg; summary of the method: as §1

Drug metabolism (Serum [6]) | Drug metabolism [8] | inhibition [9] | Drug metabolism [10] | Compound | IC50 (Histone deacetylase 11) [nM] | Drug metabolism [1] | Drug metabolism (Serum [2]) | Drug metabolism [3] | Drug metabolism [4] | Drug metabolism [5] | inhibition (HCT-116 [7]) | inhibition (HCT-116 [11]) | inhibition (HCT-116 [12])
 |  |  |  | CC(C)[C@@H]1NC(=O)[C@]2(C)CSC(=N2)c2csc(n2)CNC(=O)C[C@@H](/C=C/CCS)OC1=O [LARGAZOLE THIOL] | 3 | metabolite_detected | metabolite_detected | metabolite_detected | metabolite_detected | metabolite_detected |  |  | 
metabolite_notdetected | metabolite_notdetected | Active | metabolite_detected | CC(C)[C@@H]1NC(=O)[C@]2(C)CSC(=N2)c2csc(n2)CNC(=O)C[C@@H](/C=C/CCSSC[C@H](NC(=O)OC(C)(C)C)C(=O)O)OC1=O |  |  |  |  |  |  | Active | Active | inactive
